According to ChEMBL document CHEMBL1139407, “Pyridyl and thiazolyl bisamide CSF-1R inhibitors for the treatment of cancer” (Bioorg Med Chem Lett, 2008):

Assays:
[1] = biological target: T1, Macrophage colony-stimulating factor 1 receptor (Homo sapiens, UniProt P07333); test: Inhibition of CSF1R
NIH3T3 = test: Antiproliferative activity against mouse 3T3 cells expressing human CSF1R after 72 hrs by Celltiter assay; type: functional
Summary of the method: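 3T3 cells engineered with human full-length CSF-1R, seeded in phenol red-free DMEM with 0.05% BSA and incubated overnight. Treated with DMEM containing 80 ng/ml M-CSF plus insulin, transferrin and selenium at multiple compound concentrations. […] Growth read by MTS-type CellTiter 96 Aqueous One after 72 h.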

[2] = Bioavailability in rat at 3 mg/kg, iv and 10 mg/kg, po; type: ADME, organism-based; details: in vivo
[3] = Clearance in rat at 3 mg/kg, iv and 10 mg/kg, po; type: ADME, organism-based; details: in vivo
[4] = Volume of distribution at steady state in rat at 3 mg/kg, iv and 10 mg/kg, po; type: ADME, organism-based; details: in vivo, read-out: Vdss
[5] = Half life in rat at 3 mg/kg, iv and 10 mg/kg, po; type: ADME, organism-based; details: in vivo
[6] = biological target: T1, Macrophage colony-stimulating factor 1 receptor; test: Inhibition of CSF1R assessed as residual enzyme activity at 1 uM
[7] = biological target: Ephrin type-A receptor 2 (Homo sapiens) (UniProt P29317); test: Inhibition of EphA2 assessed as residual enzyme activity at 1 uM
[8] = biological target: Tyrosine-protein kinase HCK (Homo sapiens) (UniProt P08631); test: Inhibition of Hck assessed as residual enzyme activity at 1 uM
[9] = biological target: Tyrosine-protein kinase Fyn (Homo sapiens) (UniProt P06241); test: Inhibition of Fyn assessed as residual enzyme activity at 1 uM
[10] = biological target: RAF proto-oncogene serine/threonine-protein kinase (Homo sapiens) (UniProt P04049); test: Inhibition of cRaf assessed as residual enzyme activity at 1 uM
[11] = biological target: Proto-oncogene tyrosine-protein kinase Src (Homo sapiens) (UniProt P12931); test: Inhibition of Src assessed as residual enzyme activity at 1 uM
[12] = biological target: Vascular endothelial growth factor receptor 2 (Homo sapiens) (UniProt P35968); test: Inhibition of KDR assessed as residual enzyme activity at 1 uM
[13] = biological target: Platelet-derived growth factor receptor beta (Homo sapiens) (UniProt P09619); test: Inhibition of PDGFRbeta assessed as residual enzyme activity at 1 uM
[14] = biological target: Mast/stem cell growth factor receptor Kit (Homo sapiens) (UniProt P10721); test: Inhibition of cKit assessed as residual enzyme activity at 1 uM
[15] = biological target: Glycogen synthase kinase-3 beta (Homo sapiens) (UniProt P49841); test: Inhibition of GSK3-beta assessed as residual enzyme activity at 1 uM
[16] = biological target: Cyclin-dependent kinase 2 (Homo sapiens) (UniProt P24941); test: Inhibition of CDK2/cyclinA assessed as residual enzyme activity at 1 uM
[17] = biological target: Insulin-like growth factor 1 receptor (Homo sapiens) (UniProt P08069); test: Inhibition of IGF1-R assessed as residual enzyme activity at 1 uM
[18] = biological target: Insulin receptor (Homo sapiens) (UniProt P06213); test: Inhibition of insulin receptor assessed as residual enzyme activity at 1 uM
[19] = biological target: Hepatocyte growth factor receptor (Homo sapiens) (UniProt P08581); test: Inhibition of Met assessed as residual enzyme activity at 1 uM
[20] = biological target: Fibroblast growth factor receptor 1 (Homo sapiens) (UniProt P11362); test: Inhibition of FGFR1 assessed as residual enzyme activity at 1 uM
[21] = biological target: Angiopoietin-1 receptor (Homo sapiens) (UniProt Q02763); test: Inhibition of Tie2 assessed as residual enzyme activity at 1 uM
[22] = biological target: Inhibitor of nuclear factor kappa-B kinase subunit beta (Homo sapiens) (UniProt O14920); test: Inhibition of IKK-beta assessed as residual enzyme activity at 1 uM
[23] = biological target: Tyrosine-protein kinase JAK2 (Homo sapiens) (UniProt O60674); test: Inhibition of JAK2 assessed as residual enzyme activity at 1 uM
[24] = biological target: Receptor-type tyrosine-protein kinase FLT3 (Homo sapiens) (UniProt P36888); test: Inhibition of Flt3 assessed as residual enzyme activity at 1 uM
[25] = biological target: Mitogen-activated protein kinase 1 (Homo sapiens) (UniProt P28482); test: Inhibition of MAPK1 assessed as residual enzyme activity at 1 uM
[26] = biological target: Serine/threonine-protein kinase pim-1 (Homo sapiens) (UniProt P11309); test: Inhibition of Pim-1 assessed as residual enzyme activity at 1 uM
[27] = biological target: Epidermal growth factor receptor (Homo sapiens) (UniProt P00533); test: Inhibition of EGFR assessed as residual enzyme activity at 1 uM
Mus musculus [28] = test: Inhibition of phosphorylated CSF1R level in 3T3/CSF1R mutant cells xenografted nude mouse at 50 mg/kg, po after 2 hrs by ELISA; type: functional
Summary of the method: (§1)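 3T3 cells expressing constitutively active human mutant full-length CSF-1R (301–969) were implanted subcutaneously at 5 × 10⁶ cells in female nude mice and grown to tumors >250 mm³. After dosing, tumors were assayed for pCSF-1R by ELISA, and plasma was sampled for drug levels.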

Mus musculus [29] = test: Inhibition of phosphorylated CSF1R level in 3T3/CSF1R mutant cells xenografted nude mouse at 50 mg/kg, po after 6 hrs by ELISA; type: functional; summary of the method: as §1

T1 sequence (P07333 whole entry): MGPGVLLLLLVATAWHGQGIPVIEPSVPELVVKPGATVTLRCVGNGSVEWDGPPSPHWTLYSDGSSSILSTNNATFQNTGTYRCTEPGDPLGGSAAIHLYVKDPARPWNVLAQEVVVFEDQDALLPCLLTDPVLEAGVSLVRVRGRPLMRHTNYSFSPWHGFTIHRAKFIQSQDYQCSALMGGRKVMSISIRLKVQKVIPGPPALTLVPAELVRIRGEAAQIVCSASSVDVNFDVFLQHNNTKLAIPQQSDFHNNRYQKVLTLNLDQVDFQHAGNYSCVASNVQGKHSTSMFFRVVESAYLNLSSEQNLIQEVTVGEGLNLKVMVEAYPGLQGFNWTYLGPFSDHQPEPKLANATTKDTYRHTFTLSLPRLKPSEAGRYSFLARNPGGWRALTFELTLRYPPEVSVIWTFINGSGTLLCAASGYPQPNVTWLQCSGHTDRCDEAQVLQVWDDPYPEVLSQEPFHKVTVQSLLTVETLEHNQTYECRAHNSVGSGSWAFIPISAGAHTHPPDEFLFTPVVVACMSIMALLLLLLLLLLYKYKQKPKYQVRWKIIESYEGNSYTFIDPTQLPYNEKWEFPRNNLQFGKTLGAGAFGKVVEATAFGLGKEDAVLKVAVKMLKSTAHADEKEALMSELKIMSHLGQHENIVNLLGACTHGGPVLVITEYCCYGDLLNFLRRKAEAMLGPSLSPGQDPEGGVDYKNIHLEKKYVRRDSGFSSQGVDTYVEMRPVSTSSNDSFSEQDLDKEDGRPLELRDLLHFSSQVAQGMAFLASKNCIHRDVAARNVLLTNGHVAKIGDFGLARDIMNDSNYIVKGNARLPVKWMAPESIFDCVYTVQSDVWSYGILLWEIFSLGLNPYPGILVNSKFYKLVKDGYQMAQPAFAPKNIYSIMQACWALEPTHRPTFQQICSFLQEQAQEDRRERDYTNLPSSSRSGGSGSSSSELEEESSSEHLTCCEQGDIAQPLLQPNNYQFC
Chain of Insulin receptor (Homo sapiens) (P06213 28-758 limits assumed): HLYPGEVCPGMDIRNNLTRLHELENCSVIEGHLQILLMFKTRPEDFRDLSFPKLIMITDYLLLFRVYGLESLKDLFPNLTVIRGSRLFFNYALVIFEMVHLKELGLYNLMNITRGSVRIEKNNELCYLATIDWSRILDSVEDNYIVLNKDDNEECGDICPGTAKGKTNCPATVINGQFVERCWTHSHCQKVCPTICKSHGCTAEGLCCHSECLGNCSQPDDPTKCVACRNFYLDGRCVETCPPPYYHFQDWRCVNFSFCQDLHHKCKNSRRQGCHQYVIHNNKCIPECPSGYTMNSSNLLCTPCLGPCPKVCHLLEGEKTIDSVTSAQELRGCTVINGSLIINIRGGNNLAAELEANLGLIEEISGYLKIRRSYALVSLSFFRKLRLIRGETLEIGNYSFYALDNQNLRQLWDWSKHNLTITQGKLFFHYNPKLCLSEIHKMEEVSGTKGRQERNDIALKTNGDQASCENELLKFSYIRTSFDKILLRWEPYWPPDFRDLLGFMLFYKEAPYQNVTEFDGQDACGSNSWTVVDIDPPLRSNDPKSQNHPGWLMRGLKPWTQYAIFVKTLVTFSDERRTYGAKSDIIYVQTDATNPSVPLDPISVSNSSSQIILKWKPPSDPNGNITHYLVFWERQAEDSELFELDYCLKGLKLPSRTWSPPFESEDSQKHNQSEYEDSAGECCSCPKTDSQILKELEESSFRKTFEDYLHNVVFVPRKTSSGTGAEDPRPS
Chain of Insulin receptor (Homo sapiens) (P06213 763-1382 limits assumed): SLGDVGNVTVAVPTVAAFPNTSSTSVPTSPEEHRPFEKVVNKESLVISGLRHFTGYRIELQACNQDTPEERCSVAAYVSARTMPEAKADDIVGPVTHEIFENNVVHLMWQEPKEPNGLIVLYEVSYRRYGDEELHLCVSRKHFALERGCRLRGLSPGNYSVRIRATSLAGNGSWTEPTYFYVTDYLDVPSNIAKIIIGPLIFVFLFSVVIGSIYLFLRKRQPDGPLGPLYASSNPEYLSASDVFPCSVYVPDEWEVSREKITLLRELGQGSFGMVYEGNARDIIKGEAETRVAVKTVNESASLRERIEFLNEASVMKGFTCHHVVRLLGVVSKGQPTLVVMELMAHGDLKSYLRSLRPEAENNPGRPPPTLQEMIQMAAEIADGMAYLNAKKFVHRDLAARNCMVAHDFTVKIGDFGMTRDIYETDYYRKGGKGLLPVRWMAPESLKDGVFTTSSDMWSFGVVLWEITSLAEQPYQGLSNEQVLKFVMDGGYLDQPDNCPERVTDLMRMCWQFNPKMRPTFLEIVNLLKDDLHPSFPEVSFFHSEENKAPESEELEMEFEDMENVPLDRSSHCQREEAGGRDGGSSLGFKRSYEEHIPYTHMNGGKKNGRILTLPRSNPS
Chain of Hepatocyte growth factor receptor (Homo sapiens) (P08581 whole entry): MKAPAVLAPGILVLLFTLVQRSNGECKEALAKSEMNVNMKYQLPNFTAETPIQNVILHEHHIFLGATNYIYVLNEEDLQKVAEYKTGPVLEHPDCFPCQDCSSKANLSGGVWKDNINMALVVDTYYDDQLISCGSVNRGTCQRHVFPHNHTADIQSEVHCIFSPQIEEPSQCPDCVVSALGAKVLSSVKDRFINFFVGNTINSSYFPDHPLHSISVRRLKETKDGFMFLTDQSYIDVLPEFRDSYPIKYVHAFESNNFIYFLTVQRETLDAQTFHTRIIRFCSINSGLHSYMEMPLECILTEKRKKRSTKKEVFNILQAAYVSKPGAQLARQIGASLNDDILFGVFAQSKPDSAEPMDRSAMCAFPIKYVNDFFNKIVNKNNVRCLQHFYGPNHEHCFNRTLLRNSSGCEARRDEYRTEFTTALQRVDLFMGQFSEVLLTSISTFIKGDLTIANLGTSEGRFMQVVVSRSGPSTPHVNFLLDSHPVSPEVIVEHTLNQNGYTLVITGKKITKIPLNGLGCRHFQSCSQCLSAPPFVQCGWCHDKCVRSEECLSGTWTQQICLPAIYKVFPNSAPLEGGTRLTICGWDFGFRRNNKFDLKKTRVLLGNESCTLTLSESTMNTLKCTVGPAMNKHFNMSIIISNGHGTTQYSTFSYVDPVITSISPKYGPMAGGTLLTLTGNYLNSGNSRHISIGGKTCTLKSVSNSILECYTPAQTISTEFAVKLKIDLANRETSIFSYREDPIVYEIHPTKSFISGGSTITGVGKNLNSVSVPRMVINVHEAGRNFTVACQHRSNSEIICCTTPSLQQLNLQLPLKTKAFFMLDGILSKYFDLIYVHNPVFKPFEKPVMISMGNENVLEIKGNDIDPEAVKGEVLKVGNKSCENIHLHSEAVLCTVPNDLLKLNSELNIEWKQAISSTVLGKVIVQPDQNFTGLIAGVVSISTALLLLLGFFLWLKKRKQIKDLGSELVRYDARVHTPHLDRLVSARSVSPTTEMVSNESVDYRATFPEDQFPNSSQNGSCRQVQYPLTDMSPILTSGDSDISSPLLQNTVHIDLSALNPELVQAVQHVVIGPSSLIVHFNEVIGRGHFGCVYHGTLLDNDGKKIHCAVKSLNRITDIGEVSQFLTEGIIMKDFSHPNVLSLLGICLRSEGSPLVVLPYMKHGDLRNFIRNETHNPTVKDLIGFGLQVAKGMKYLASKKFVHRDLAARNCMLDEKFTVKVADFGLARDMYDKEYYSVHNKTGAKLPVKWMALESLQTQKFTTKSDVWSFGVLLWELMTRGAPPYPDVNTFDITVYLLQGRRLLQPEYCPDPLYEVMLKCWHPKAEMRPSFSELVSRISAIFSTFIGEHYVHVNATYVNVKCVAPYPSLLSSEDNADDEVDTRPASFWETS
Chain of Epidermal growth factor receptor (Homo sapiens) (P00533 whole entry): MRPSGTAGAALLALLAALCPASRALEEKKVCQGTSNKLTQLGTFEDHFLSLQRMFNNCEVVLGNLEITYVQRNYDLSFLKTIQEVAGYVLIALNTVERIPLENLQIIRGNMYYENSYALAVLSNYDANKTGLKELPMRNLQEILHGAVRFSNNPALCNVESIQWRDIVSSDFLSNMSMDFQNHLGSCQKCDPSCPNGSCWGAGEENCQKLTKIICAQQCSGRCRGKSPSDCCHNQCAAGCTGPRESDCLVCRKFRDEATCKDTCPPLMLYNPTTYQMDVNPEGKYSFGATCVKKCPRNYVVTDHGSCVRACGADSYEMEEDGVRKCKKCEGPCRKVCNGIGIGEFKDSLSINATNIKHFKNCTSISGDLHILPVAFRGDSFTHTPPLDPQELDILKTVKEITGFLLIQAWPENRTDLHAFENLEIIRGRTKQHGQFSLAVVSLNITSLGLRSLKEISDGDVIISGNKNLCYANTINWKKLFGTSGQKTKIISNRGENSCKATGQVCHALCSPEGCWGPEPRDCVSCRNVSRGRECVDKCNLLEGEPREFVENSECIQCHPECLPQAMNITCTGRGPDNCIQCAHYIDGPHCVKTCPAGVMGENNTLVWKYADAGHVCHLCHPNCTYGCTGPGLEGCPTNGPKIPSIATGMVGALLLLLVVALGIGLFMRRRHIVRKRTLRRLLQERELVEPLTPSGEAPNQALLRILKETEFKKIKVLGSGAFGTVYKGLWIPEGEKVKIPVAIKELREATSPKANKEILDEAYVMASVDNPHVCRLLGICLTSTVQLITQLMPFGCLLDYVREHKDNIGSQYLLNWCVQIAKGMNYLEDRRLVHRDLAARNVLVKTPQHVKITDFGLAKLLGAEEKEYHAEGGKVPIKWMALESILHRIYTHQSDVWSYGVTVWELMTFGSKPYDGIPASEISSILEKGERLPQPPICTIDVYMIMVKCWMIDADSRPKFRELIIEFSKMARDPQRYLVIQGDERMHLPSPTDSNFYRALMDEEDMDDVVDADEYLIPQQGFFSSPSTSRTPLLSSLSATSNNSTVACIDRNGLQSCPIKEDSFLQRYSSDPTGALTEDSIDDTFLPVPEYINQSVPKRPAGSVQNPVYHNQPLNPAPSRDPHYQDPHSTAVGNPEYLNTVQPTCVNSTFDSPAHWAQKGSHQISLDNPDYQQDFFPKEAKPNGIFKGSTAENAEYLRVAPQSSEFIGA

Cc1ncc(NC(=O)c2cc(NC(=O)c3cccc(C(F)(F)F)c3)ccc2Cl)s1 gave an IC50 [1] of 7 nM, an Activity (NIH3T3) of 0.05 µM and a bioavailability [2] of 62%. For the same molecule, the clearance [3] was 13 mL/min/kg, the Vd [4] was 1.1 L/kg and the half-life [5] was 1.2 h. For the same molecule, the Activity [6] was 1%, the Activity [7] was 5% and the Activity [8] was 6%. The Activity [9] was 7%, the Activity [10] was 9% and the Activity [11] was 10%. It also gave an Activity [12] of 10%, an Activity [13] of 45% and an Activity [14] of 57%. The Activity [15] was 91%, the Activity [16] was 95% and the Activity [17] was 107%. For the same molecule, the Activity [18] was 108%, the Activity [19] was 109% and the Activity [20] was 111%. The Activity [21] was 111%, the Activity [22] was 112% and the Activity [23] was 112%. For the same molecule, the Activity [24] was 114%, the Activity [25] was 116% and the Activity [26] was 116%. It also gave an Activity [27] of 118%, an inhibition in vivo at 50 mg/kg (Mus musculus [28]) of 70% and an inhibition in vivo at 50 mg/kg (Mus musculus [29]) of 35%.
